Screening data from PubChem.
S1P4 agonist – agonists of human S1P4 receptor; O95977; S1P4-expressing cell line, agonist reporter assay; activation, % at 4.98 µM; 220,000 tested, 0.35% active; AID 1509; in the data active means activation above about 11%;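 further: 0% = DMSO vehicle and 100% = reference agonist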
S1P4 antagonist – human S1P4 receptor antagonism. AID 1510. inhibition, % at 4.98 µM. O95977. S1P4-expressing cells, antagonist mode, reporter read-out. 220,000 tested, 0.26% active; in the data active means inhibition above about 29%;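 further: 0% = wells stimulated with agonist and 100% = vehicle wells without agonist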
NPY-Y1 PAM-ag – potentiates or activates human NPY-Y1 receptor | NPY-Y1 expressing cells, potentiator/agonist activation | activation, % at 3.6 µM | 220,000 tested, 0.37% active | AID 1304; in the data active means activation above about 33%, passing the limit was not always enough;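 further: cells stimulated with NPY at EC10 then isoproterenol at EC100; 0% = low agonist plus stimulus and 100% = saturating agonist plus stimulus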
Target sequence (P25929 whole entry, looked up): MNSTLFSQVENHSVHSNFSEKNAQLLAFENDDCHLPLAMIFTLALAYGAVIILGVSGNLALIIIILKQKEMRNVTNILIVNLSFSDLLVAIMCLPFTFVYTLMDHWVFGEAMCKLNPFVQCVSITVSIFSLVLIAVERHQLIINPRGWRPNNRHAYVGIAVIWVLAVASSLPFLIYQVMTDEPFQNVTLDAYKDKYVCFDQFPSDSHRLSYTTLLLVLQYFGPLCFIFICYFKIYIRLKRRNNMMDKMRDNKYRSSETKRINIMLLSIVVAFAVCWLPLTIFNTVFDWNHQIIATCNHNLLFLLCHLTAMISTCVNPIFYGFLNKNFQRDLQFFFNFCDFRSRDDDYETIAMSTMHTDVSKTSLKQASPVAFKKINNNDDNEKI
NPY Y1 blocker – NPY-Y1 (human) receptor antagonism | HEK293-CNG Y1 cells, membrane potential fluorescence; NPY at EC95, then isoproterenol | inhibition, % at 3.6 µM | 200,000 tested, 1% active | AID 1040;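 active means inhibition above the campaign mean inhibition of all tested compounds plus 3 SD, cut at about 20% in these data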;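 further: 0% = DMSO wells given NPY plus isoproterenol and 100% = isoproterenol alone without NPY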
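Assay system: HEK293 cells with Y1 receptor plus CNG channel | Probe or stimulus: NPY (25 nM), isoproterenol (1 µM), Ro 20-1724 (25 µM) | Timing: Compound incubation 1 h at room temperature, readout 45 min post-stimulation | Measured by: Membrane-potential fluorescent dye readout | Benchmarks: High control isoproterenol alone, low control NPY with isoproterenol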
NPY2 pot ag – potentiates or activates human NPY-Y2 receptor; cells expressing NPY-Y2, potentiator/agonist read-out; AID 1359; P49146; 220,000 tested, 0.45% active; activation, % at 3.6 µM; in the data active means activation above about 27%;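 further: cells stimulated with NPY near EC25 plus isoproterenol at EC100; 0% = vehicle plus submaximal agonist and 100% = vehicle plus saturating agonist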
NPY Y2 blocker – antagonists of human neuropeptide Y receptor Y2; AID 793; P49146; 140,000 tested, 0.99% active; NPY-Y2 expressing cells, antagonist mode; inhibition, % at 2.7 µM;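 further: 0% = vehicle with agonist challenge and 100% = reference antagonist with challenge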
NPY1 antag conf – human NPY-Y1 antagonism, confirmation. shares compounds with NPY Y1 blocker. HEK293-CNG NPY-Y1, membrane potential fluorescence, cAMP; NPY challenge against isoproterenol-raised cAMP. inhibition, % at 3.6 µM. 1,200 tested, 21% active; in the data active means inhibition above about 20%;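 further: 0% = vehicle with agonist plus stimulus and 100% = stimulus alone without agonist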
NPY2 antag ctr – counter-screen for NPY-Y1 antagonists: human NPY-Y2 antagonism; shares compounds with NPY Y1 blocker; inhibition, % at 3.6 µM; 1,200 tested, 28% active; HEK293 NPY-Y2 CNG membrane potential fluorescence; cells given NPY, then isoproterenol; AID 1255;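 further: 0% = DMSO with agonist challenge and 100% = reference antagonist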
Active calls of the source: *; nt = no result given. An excerpt weighted towards active compounds, which were near 2.4% of everything screened. Unless noted, no stated cut-off is given here; in the data, active means inhibition above about 17%; inactive means the rest.

SMILES	S1P4 agonist	S1P4 antagonist	NPY-Y1 PAM-ag	NPY Y1 blocker	NPY2 pot ag	NPY Y2 blocker	NPY1 antag conf	NPY2 antag ctr
COc1ccc(-n2c(-c3ccc(Cl)cc3)c[n+]3c2CCc2ccccc2-3)cc1	-1	-1	-8	23*	-6	nt	24*	11
COc1ccc(C(=O)C2CCCN(Cc3cccn3-c3ccccn3)C2)c(OC)c1 (configuration not stated)	0	-7	-28	27*	-36	nt	21*	18*
CCOc1cc(/C=N/NC(N)=O)cc(Br)c1OCC(=O)Nc1ccccc1C	-1	6	-42	18	-29	17	nt	nt
COC(=O)c1ccc(NC(=O)CN2C(=O)C3C4C=CC(C4)C3C2=O)cc1 (configuration not stated)	-1	4	16	23*	-3	4	3	3
O=C(NCCc1cccs1)C12CN(Cc3ccccc3)CC1C(c1cccc([N+](=O)[O-])c1)=NO2 (configuration not stated)	0	-18	2	6	-6	0	nt	nt
Clc1ccccc1CSc1cc2c(nn1)-c1ccccc1CC2	2	-4	-11	23*	-10	12	4	8
NS(=O)(=O)c1ccc(N=Nc2c(O)ccc3ccccc23)cc1	0	-12	18	-1	10	nt	nt	nt
CCOc1ccccc1NC(=O)C(NCC1(N2CCCCC2)CCCCC1)c1ccccc1 (configuration not stated)	1	-2	-27	34*	-13	nt	31*	30*
Clc1ccc(OCCOCCN2CCc3ccccc3C2)c(Cl)c1	-2	-6	-28	25*	-16	10	8	8
COc1ccc(OC)c(NS(=O)(=O)c2ccc(N3CCCC3=O)cc2)c1	-1	-10	-5	44*	1	8	-3	15
Cc1cc(NC(=O)c2cc3n(n2)C(C(F)(F)F)CC(c2ccc(Cl)c(Cl)c2)N3)no1 (configuration not stated)	-1	15	20	21*	11	3	0	4
CCCCOc1ccccc1C1CC(=O)NC2=C1C(=O)CCC2 (configuration not stated)	-1	-1	-13	44*	-8	3	10	21*
C/C(=N\Nc1nc2ccccc2s1)c1ccc(Br)s1	3	-3	26	31*	11	nt	8	20*
Cc1ccccc1C1=NC(C(F)(F)F)(C(F)(F)F)c2c(n(C)c(=O)n(C)c2=O)N1	0	-19	-11	7	6	0	nt	nt
O=C(OCc1nnc(-c2ccccc2)o1)c1ccc(Cl)cc1	1	-4	8	10	-16	nt	nt	nt
CC(=O)Nc1cc(NC(C)=O)c(N=Nc2ccccc2)cc1C	3	-5	4	nt	-24	nt	nt	nt
COc1ccc(NC(=O)COC(=O)CCNS(=O)(=O)c2ccc(Cl)cc2)cc1	1	-19	24	nt	7	nt	nt	nt
CCCn1nc(C(=O)NC2CCCc3ccccc32)c2ccccc2c1=O (configuration not stated)	-1	-5	-81	19	-27	16	nt	nt
Cc1ccc(NC(=O)/C=C/c2ccc3c(c2)OCO3)cc1S(=O)(=O)N1CCOCC1	1	-13	-2	0	-11	5	nt	nt
Cc1cc(C)c(C#N)c(SCc2[nH]nc3c2C(c2ccc(F)cc2)C(C#N)=C(N)O3)n1 (configuration not stated)	3	-4	-41	42*	-15	11	57*	41*
CN1Cc2cc(C(=O)c3cc(Cl)cc(CSc4ncccn4)c3O)cnc2NC1=O	1	8	1	21*	-1	4	-1	15
COc1cccc(Oc2nnnn2-c2ccccc2)c1	0	-19	12	2	-7	1	nt	nt
CC1CCCCC1NC(=O)CN1C(=O)CSc2cc(S(=O)(=O)N3CCCCCC3)ccc21 (configuration not stated)	1	12	-34	31*	-11	16	6	6
Cc1ccc(-c2csc(Nc3ccccc3)[n+]2CCc2ccccc2)cc1	3	9	-21	22*	-3	nt	6	18*
CCN(CC)C(=O)C1CC(c2ccc(OC)cc2)=NO1 (configuration not stated)	1	-4	9	0	-22	0	nt	nt
SMILES	S1P4 agonist	S1P4 antagonist	NPY-Y1 PAM-ag	NPY Y1 blocker	NPY2 pot ag	NPY Y2 blocker	NPY1 antag conf	NPY2 antag ctr
CC1CN(CC(O)COc2ccc(C(=O)c3ccccc3)cc2)CC(C)O1 (configuration not stated)	3	-18	-14	1	-12	2	nt	nt
CS(=O)(=O)c1ccc(C(=O)N2CCN(Cc3ccccc3)CC2)cc1	-2	-4	-18	1	-18	nt	nt	nt
CCOc1ccc(N(CC(=O)N/N=C/c2ccc(OC(C)C)cc2)S(C)(=O)=O)cc1	1	-7	0	0	13	2	nt	nt
O=C(NC1CCCCC1)C(c1ccc(O)cc1)N(CC1CCCO1)C(=O)C1COc2ccccc2O1 (configuration not stated)	0	-5	-21	14	-8	9	nt	nt
Cc1ccc(SCCC(=O)OCn2nnc3ccccc3c2=O)cc1	0	-35	-2	23*	-14	nt	14	15
C/C=C/c1ccccc1OCc1ccc(C(=O)O)o1	2	-8	-25	22*	-24	14	16	12
C(=C\c1ccccc1)/CN1CCN(c2ncnc3c2oc2ccccc23)CC1	2	-16	6	26*	-26	14	11	16
COc1ccccc1NC(=O)COC(=O)/C=C/c1ccc2c(c1)OCO2	-3	-3	-29	27*	-49	nt	11	7
CCN(c1cccc(C(F)(F)F)c1)S(=O)(=O)c1ccc2c(c1)CCN2C(=O)C1CC1	-4	-5	-50	24*	-8	14	14	13
Cc1ccccc1CC1(CO)CCCN(C(=O)c2ccccc2N(C)C)C1 (configuration not stated)	0	-12	13	28*	-7	nt	5	6
O=C(CN1CCN(S(=O)(=O)c2ccc(Br)cc2)CC1)N/N=C/c1ccco1	0	-13	-15	3	-4	3	nt	nt
CCc1cccc(CC)c1NC(=O)COC(=O)C1(C)CC1(Cl)Cl (configuration not stated)	2	3	-4	29*	-7	nt	11	18*
O=C(NC1(C(F)(F)F)N=C2SCCN2C1=O)c1ccccc1F (configuration not stated)	1	-7	9	nt	-2	nt	nt	nt
Cc1ccc(Cn2ncc(Cl)c(Cl)c2=O)cc1	1	-26	18	-7	-4	1	nt	nt
